Where no end group is shown, it is not given here.
How the values were obtained:
TA-CaM = details: cited from earlier work
[1] = cited from earlier work
[2] = Ca^2+ dissociation kinetics of CaM and mutant CaMs without peptide; assay type: binding; details: no peptide; calibration of ΔRF per site
Outline: (§1)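 Human liver wild-type CaM and the EF-hand mutants CaM12 (D22A/D58A) and CaM34 (D95A/D131A) were expressed in E. coli and HPLC-purified, EGTA-free. In stopped flow, 90 µM quin 2 with no added Ca2+ was mixed with 3 µM CaM or CaM·peptide in 50 µM Ca2+ buffer (mixing-chamber concentrations). Buffer was 50 mM K+-PIPES pH 7.0, 100 mM KCl, 2 mM MgCl2.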

CaM34 (D95A/D131A CaM) = CaM34 (D95A/D131A CaM) (Homo sapiens, UniProt P0DP23, D132A/D96A); assay: Ca^2+ dissociation kinetics of CaM34 complexes with Cx32 peptides; assay type: binding; details: Table 3, CaM34 + C-terminal peptide, n = 2; for k2 (EF2, N-terminal CaM lobe): 10 μM peptide, 21 °C, mean ± S.D.
CaM12 (D22A/D58A CaM) = CaM12 (D22A/D58A CaM) (Homo sapiens, UniProt P0DP23, D23A/D59A); assay: Ca^2+ dissociation kinetics of CaM12 complexes with Cx32 peptides; assay type: binding; details: n = 1; for k4 (EF4, C-terminal CaM lobe) / relative amplitude A3 (EF3) / relative amplitude A4 (EF4): Table 3, CaM12 + C-terminal peptide; for k4 (EF4, C-terminal CaM lobe): 21 °C
Outline: as §1

CaM = CaM (Homo sapiens, UniProt P0DP23); assay: Ca^2+ dissociation kinetics of CaM complexes with Cx32 peptides; assay type: binding; details: for relative amplitude A1 (EF1) / relative amplitude A2 (EF2) / relative amplitude A3 (EF3) / relative amplitude A4 (EF4): Table 3, CaM + C-terminal peptide, n = 3 (208-226), 2 (208-227)
Outline: as §1

DA-CaM [3] = biological target: T1, DA-CaM (Homo sapiens, UniProt P0DP23, T111C/T35C); assay: Conformation of CaM in peptide complexes: donor quenching of DA-CaM; assay type: binding; details: 433 nM DA-CaM, 0.5 mM CaCl2; further addition of 4.4 μM peptide
Outline: (§2)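 DA-CaM was made from T34C/T110C CaM randomly labeled with IAEDANS (donor) and DDP (quencher), then HPLC-fractionated into lobe-specific labeled species. Equilibrium titration used increasing peptide concentrations on a spectrofluorimeter. Donor quenching indicated CaM compactness in the complex, and Kd came from fitting the binding data.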

AEDANS-T34C/T110C-CaM = AEDANS-T34C/T110C-CaM (Homo sapiens, UniProt P0DP23, T111C/T35C); assay: Equilibrium fluorescence titration of AEDANS-T34C/T110C-CaM with Cx32 208–226; assay type: binding
DA-CaM [4] = biological target: T1, DA-CaM; assay: Equilibrium fluorescence titration of DA-CaM with Cx32 1–19; assay type: binding
Outline: as §2

Substance	k2 (EF2, N-terminal CaM lobe) (CaM34 (D95A/D131A CaM))	k4 (EF4, C-terminal CaM lobe) (CaM12 (D22A/D58A CaM); 10 μM peptide)	relative amplitude A3 (EF3) (CaM12 (D22A/D58A CaM))	relative amplitude A4 (EF4) (CaM12 (D22A/D58A CaM))	relative amplitude A1 (EF1) (CaM)	relative amplitude A2 (EF2) (CaM)	relative amplitude A3 (EF3) (CaM)	relative amplitude A4 (EF4) (CaM)	further results
Cx32 1–21: peptide, consisting of residues 1–21, which represents the N-terminal tail CaM-binding domain of Cx32	–	–	–	–	–	–	–	–	Kd (TA-CaM; TA-CaM (Lys75-modified fluorescent CaM), Ca^2+-dependent): 27 nM
Cx32 216–230: peptide representing residues 216–230 of the Cx32 C-terminal tail (ACARRAQRRSNPPSR; UniProt P08034 216-230, looked up, fragment)	–	–	–	–	–	–	–	–	relative affinity for CaM, in words (TA-CaM; compared with 208–226 peptide): higher affinity than the 208–226 peptide
calmodulin [CaM]	–	–	–	–	–	–	–	–	higher Ca^2+ affinity of the C-terminal lobe of apo CaM (fold) ([1]; Ca^2+-free (apo) CaM, C-lobe vs N-lobe): about 5 fold; Ca^2+ dissociation from the two N-terminal lobe sites, estimated ([1]; no peptide): ~1000 s^–1; ΔRF of two measurable (C-lobe) sites [2]: 0.08
Ac-EVVYLIIRACARRAQRRSNP-NH2 [Cx32 208–227]	169 ± 5.6 s⁻¹	3.1 ± 0.1 s⁻¹	0.5	1	0.5	1.5	1	1	relative amplitude A1 (EF1) (CaM34 (D95A/D131A CaM)): 0.5; relative amplitude A2 (EF2) (CaM34 (D95A/D131A CaM)): 1; rate constant for both C-lobe EF hands of CaM12·peptide complex (CaM12 (D22A/D58A CaM); 10 μM peptide): 3.1 ± 0.1 s^–1; involvement of the N-lobe EF hand binding (CaM; CaM complex, 10 μM peptide): 50%; relative affinity for CaM, in words (CaM; compared with 208–226 peptide): higher affinity for CaM than the 208–226 peptide
EVVYLIIRACARRAQRRSN [Cx32 208–226]	173 ± 0.4 s⁻¹	1.6 ± 0.1 s⁻¹	1	1	1	1	1	1	donor AEDANS fluorescence on increasing the peptide concentration (DA-CaM [3]): a blue shift was seen in the donor AEDANS fluorescence; Kd (AEDANS-T34C/T110C-CaM): 3450 ± 1090 nM; increase in fluorescence on peptide binding (fold) (AEDANS-T34C/T110C-CaM; donor-only labeled probe AEDANS-T34C/T110C-CaM): 2.5 fold
MNWTGLYTLLSGVNRHSTA [Cx32 1–19]	–	–	–	–	–	–	–	–	Kd (DA-CaM [4]): 1140 ± 100 nM

Source: publication PMC2555998 (The Journal of Biological Chemistry, 2008)
